# Assay results: ChEMBL document CHEMBL1122482, “Optical resolution, absolute configuration, and activity of the enantiomers of proxyphylline” (J Med Chem, 1983)
# What was measured:
# [1] = target: cGMP-specific 3',5'-cyclic phosphodiesterase (Homo sapiens, UniProt O76074); test: Inhibition of human lung high-affinity cGMP phosphodiesterases (0.5-2 uM/L)
# In short: (§1)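 Enzyme source was lung cytosol from homogenized unaffected tissue of a patient undergoing total pulmectomy for pulmonary carcinoma. Phosphodiesterase activity was measured essentially by the Thompson and Appleman method. Substrates were cAMP or cGMP at 0.5–2 μmol/L for the high-affinity form and 10–50 μmol/L for the low-affinity form. Inhibitor was added at 0.25–1.0 mmol/L. K_I came from Dixon plots of initial rates.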
# [2] = target: cGMP-dependent 3',5'-cyclic phosphodiesterase (Homo sapiens, UniProt O00408); test: Inhibition of human lung low-affinity cGMP phosphodiesterases (10-50 uM/L); in short: as §1
# Chain of cGMP-dependent 3',5'-cyclic phosphodiesterase (O00408 whole entry): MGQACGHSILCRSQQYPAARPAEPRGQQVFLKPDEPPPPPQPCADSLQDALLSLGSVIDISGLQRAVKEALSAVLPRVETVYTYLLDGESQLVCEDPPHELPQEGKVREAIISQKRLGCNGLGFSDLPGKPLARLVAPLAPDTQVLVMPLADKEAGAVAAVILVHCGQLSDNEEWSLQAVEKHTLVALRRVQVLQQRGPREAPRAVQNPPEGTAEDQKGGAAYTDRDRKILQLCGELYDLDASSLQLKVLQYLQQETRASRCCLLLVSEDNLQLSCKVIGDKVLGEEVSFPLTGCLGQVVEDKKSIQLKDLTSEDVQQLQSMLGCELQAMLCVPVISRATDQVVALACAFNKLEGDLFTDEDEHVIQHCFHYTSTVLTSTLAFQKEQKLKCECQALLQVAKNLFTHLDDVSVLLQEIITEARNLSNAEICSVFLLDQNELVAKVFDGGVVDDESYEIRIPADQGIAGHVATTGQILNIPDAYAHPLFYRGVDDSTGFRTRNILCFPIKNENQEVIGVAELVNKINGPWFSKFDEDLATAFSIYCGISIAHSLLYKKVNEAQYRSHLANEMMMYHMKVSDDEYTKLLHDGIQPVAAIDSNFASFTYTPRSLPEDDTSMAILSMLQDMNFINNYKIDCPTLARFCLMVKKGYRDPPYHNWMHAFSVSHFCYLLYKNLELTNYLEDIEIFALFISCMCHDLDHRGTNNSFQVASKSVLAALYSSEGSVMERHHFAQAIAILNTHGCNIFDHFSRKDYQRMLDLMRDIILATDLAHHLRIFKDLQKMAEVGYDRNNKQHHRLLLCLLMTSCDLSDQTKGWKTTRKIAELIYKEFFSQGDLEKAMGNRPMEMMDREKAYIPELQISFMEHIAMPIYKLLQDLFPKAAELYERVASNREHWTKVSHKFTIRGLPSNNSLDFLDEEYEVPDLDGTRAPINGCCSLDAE
# [3] = Inhibition of human lung high-affinity cAMP phosphodiesterases (0.5-2 uM/L); in short: as §1
Ki [1] [µM],Ki [2] [µM],Ki [3] [µM],Structure (SMILES)
600,600,500,C[C@@H](O)Cn1cnc2c1c(=O)n(C)c(=O)n2C [(R)-PROXYPHYLLINE]
600,700,400,C[C@H](O)Cn1cnc2c1c(=O)n(C)c(=O)n2C [(S)-PROXYPHYLLINE]
600,600,500,CC(O)Cn1cnc2c1c(=O)n(C)c(=O)n2C (centres undefined) [PROXYPHYLLINE]
